According to ChEMBL document CHEMBL4513216, “Probing the Open Global Health Chemical Diversity Library for Multistage-Active Starting Points for Next-Generation Antimalarials” (ACS Infect Dis, 2020):

Experiment: Toxicity liver stage against HepG2, at 10uM
Assay type: cell-based
Set-up: test concentration 10 uM, cell line HepG2-A16-CD81EGFP
Conditions: human, HepG2-A16-CD81EGFP cells; read-out: INHIBITION
Summary of the method: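 Uninfected HepG2-A16-CD81EGFP cells, 3 × 10^3 per well, 1536-well, plated on prespotted compound at 10 μM final, parasite-free screening media added to match infected plates; puromycin 10 μM positive, DMSO 0.5% negative; run in parallel with 48 h PbLuc assay at 37 °C, 5% CO2; viability by CellTiter-Glo luminescence, normalized to controls.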

| SMILES | cytotoxicity at 10 µM |
| --- | --- |
| CCSc1nnc(N(CCC#N)CCC#N)s1 | 4.91% |
| O=C(c1sccc1-n1cnnn1)N1CCC(Cc2ccccc2)CC1 | 9.49% |
| CCOc1ccccc1-c1noc(CN(C)Cc2cnn(C)c2)n1 | -6.98% |
| CN1CCN2C(=O)N(c3ccccc3)C[C@H]2C1 | 3.7% |
| CCCc1cc(=O)[nH]c2nnc(SCC(C)=O)n12 | 7.29% |
| Cc1ccccc1CSc1nc(=O)n(CCO)c2c1CCC2 | 20.6% |
| CO[C@@H]1CC[C@H]2[C@H]1OCCN2C(=O)c1ccco1 | -148% |
| CCCOc1ccc(C(=O)Oc2cc(=O)n3cccc(C)c3n2)cc1 | 5.17% |
| COc1cccc(CNC(=O)c2cccnc2N)c1 | 20.1% |
| COc1ccc(C2CC(=O)Oc3cc(C)[nH]c(=O)c32)cc1 (stereo not given) | -3.16% |
| COCC(C)(O)CNC(=O)COc1ccccc1OC (stereo not given) | -12.2% |
| O=C(c1ccc(=O)[nH]n1)N1CC(c2nc(Cc3ccccc3)no2)C1 | -19.3% |
| O=S(=O)(NCC1(O)CCOc2ccccc21)c1ccc(Br)s1 (stereo not given) | 1.43% |
| O=S(=O)(NC1=NCN(CCc2cccs2)CN1)c1ccc(F)cc1 | -1.01% |
| Cc1ccoc1C(=O)N1CCO[C@H]2[C@H](OCC3CCOCC3)CC[C@@H]21 | -6.42% |
| Cc1cccc(CN2C[C@@H]3CN(C(=O)NC(C)C)C[C@@H]3C2=O)c1 | -12.9% |
| CC(C)CC(=O)N1CCN(C(=O)N(C)C)CC2(CC(=O)N(C)C2)C1 (stereo not given) | -20.3% |
| O=C1COC2(CCN(Cc3ccccn3)CC2)CN1CC1CC1 | 13.9% |
| Cc1c2ncn(CC(=O)N(C)C)c(=O)c2nn1C | -2.56% |
| CCCn1cc(C(=O)n2nc(C)cc2C)c(S(=O)(=O)N2CCSCC2)n1 | -10.1% |
| Cc1cccc2c1cnn2CCCNC(=O)C(C)C | -2.12% |
| CC(C)NC(=O)C1(Cc2ccccc2-c2cncnc2)CCCNC1 (stereo not given) | 3.67% |
| O=C(O)c1cccc(CN2CCCC(Cc3ccn[nH]3)C2)c1 (stereo not given) | 5.39% |
| Cc1cc(C)n(C2CCN(S(C)(=O)=O)CC2)n1 | 15.7% |
| c1ccc2ncc(CC3CCNCC3)cc2c1 | 1.8% |
| COCC(=O)NC(CC(C)C)c1nc2cccnc2n1C (stereo not given) | 15.2% |
| CNC(=O)c1cnc(C)nc1CCNC(=O)CCc1ccccc1 | -0.0555% |
| O=C(N[C@@H]1CC[C@@H](N2CCCC2)[C@@H]1O)c1cc2cccc(F)c2[nH]1 | 2.91% |

| SMILES | cytotoxicity at 10 µM |
| --- | --- |
| CCOCC(=O)N1CCC(c2cc3ncccc3c(O)n2)CC1 | -30.1% |
| CC1(C2CCN(CC(N)=O)CC2)CN(Cc2ccccc2)C(=O)CO1 (stereo not given) | -19.9% |
| Cc1ccccc1CC(=O)N1CC[C@@](O)(CNS(C)(=O)=O)[C@H](O)C1 | -25.6% |
| COCC(=O)N1CCCC1c1nc(O)cc(C(C)C)n1 (stereo not given) | -15.5% |
| Cc1cc(-c2cnc(N3CCNC(=O)C3)nc2-c2sccc2C)on1 | -12% |
| CC(=O)Nc1nc(C2CCN(C(=O)Cc3ccccc3)CC2)cs1 | -11.8% |
| Cc1cc(CN2CCOC(C)(C(=O)N3CCOCC3)C2)no1 (stereo not given) | -24.2% |
| COCCC(=O)N1CCC(c2cc(O)n(C)n2)C1 (stereo not given) | -23.1% |
| Cc1ccc(C)c(CC(=O)NC2CCCS(=O)(=O)C2)c1 (stereo not given) | -7.52% |
| Cc1ccc(CNCCC(O)(c2nccn2C)C(F)(F)F)o1 (stereo not given) | 1.18% |
| CC(C)N(C)CCCNC(=O)c1cnn(C(C)C)c1C(F)(F)F | 5.31% |
| CN(c1nc(Cn2cc(Br)ccc2=O)cs1)C1CC1 | 8.34% |
| CS(=O)(=O)NCCCNC(=O)c1cnc(-c2ccsc2)s1 | -13.7% |
| CN1CCN(C(=O)C2(S(C)(=O)=O)CCCC2)Cc2ccccc21 | -4.96% |
| Cc1noc(C)c1C(C)NC(=O)N1CCC(NC(=O)c2ccsc2)CC1 (stereo not given) | 7.07% |
| CCN1CC(COC(=O)c2ccc(Br)cc2F)CC1=O (stereo not given) | -2.45% |
| CCn1nc2c(cc1=O)CN(CCOc1cccc(C#N)c1)CC2 | 4.67% |
| O=C(N1CCc2ccccc2CC1)C1(O)Cc2ccccc2C1 | 10.8% |
| Cc1ccc(NC2CCN(C(=O)CCCc3ccccn3)CC2)nn1 | 16.4% |
| Cc1cccc(CS(=O)(=O)c2nnc(N3CCOCC3)s2)c1 | -3.48% |
| Cc1cccc(NC(=O)[C@@H]2CCCN2Cc2ccccc2C#N)n1 | -4.11% |
| O=C(NCCNS(=O)(=O)c1ccc(C(F)(F)F)cc1)c1ccoc1 | -1.36% |
| O=C(CN1CCN(c2ccnc3c(F)ccc(F)c23)CC1)NC1CC1 | -1.12% |
| CC(NCCN1CCN(C(=O)C2CCCC2)CC1)c1nccs1 (stereo not given) | -0.513% |
| Cc1cc(Cl)ccc1NCc1cnn(C2CCS(=O)(=O)C2)c1 (stereo not given) | 6.51% |
| COCCN(C(=O)c1ccn(-c2ccc(OC)cc2)n1)C(C)C(N)=O (stereo not given) | 0.337% |
| Cc1cc(C)c(CNC(=O)NCC2Cc3ccccc32)c(=O)[nH]1 (stereo not given) | -3.78% |
